{"data": "Experimental data from different studies", "note": "Compare with care: the assays were run in different laboratories."}
{"SMILES": "COCc1ccc(-c2nn(Cc3ccccc3)c3ccccc23)o1", "target or system": "RBE", "assay": "cell growth or viability, ATP luminescence", "setting": "46 µM, 72 h", "quantity": "inhibition", "value": "49%"}
{"SMILES": "NCCC(=O)Nc1ccccc1/N=c1\\cc(-c2ccc3nc(N)oc3c2)oc2ccc(F)cc12", "target or system": "MDA-MB-468", "assay": "cell growth or viability, CCK-8", "setting": "1 µM", "quantity": "inhibition", "value": "59.8%"}
{"SMILES": "CCN(Cc1ccc(F)cc1)c1ccc(CO)c(Cl)c1", "target or system": "RBE", "assay": "cell growth or viability, ATP luminescence", "setting": "46 µM, 72 h", "quantity": "inhibition", "value": "53%"}
{"SMILES": "O=C(NCCN1CCCC1)c1ccc(-c2nc3ccc4[nH]ncc4c3c3c2CCCC3)cc1", "target or system": "MV4-11", "assay": "cell growth or viability, resazurin", "setting": "72 h", "quantity": "GI50", "value": "366 nM"}
{"SMILES": "CC(C)(C)[C@H](N)C(=O)Nc1ccccc1/N=c1\\cc(-c2ccc3c(c2)OCO3)oc2ccccc12", "target or system": "MDA-MB-468", "assay": "cell growth or viability, CCK-8", "setting": "1 µM", "quantity": "inhibition", "value": "-1.02%"}
{"SMILES": "OCc1ccc(N(Cc2ccc(F)cc2)CC2CC2)cc1Cl", "target or system": "RBE", "assay": "cell growth or viability, ATP luminescence", "setting": "46 µM, 72 h", "quantity": "inhibition", "value": "55%"}
{"SMILES": "COCCNC(=O)c1ccc(-c2nc3ccc4[nH]ncc4c3c3c2CCCC3)cc1", "target or system": "MV4-11", "assay": "cell growth or viability, resazurin", "setting": "72 h", "quantity": "GI50", "value": "400 nM"}
{"SMILES": "Cc1ccccc1Cn1nc(-c2ccc(CO)o2)c2ccccc21", "target or system": "RBE", "assay": "cell growth or viability, ATP luminescence", "setting": "46 µM, 72 h", "quantity": "inhibition", "value": "61%"}
{"SMILES": "C[C@H](N)C(=O)Nc1ccccc1/N=c1\\cc(-c2ccc3c(c2)OCCO3)oc2c(N)cccc12", "target or system": "MDA-MB-468", "assay": "cell growth or viability, CCK-8", "setting": "1 µM", "quantity": "inhibition", "value": "2.63%"}
{"SMILES": "O=C(O)c1cn(C2CC2)c2cc(N3CCNCC3)c(F)cc2c1=O", "target or system": "Escherichia coli", "assay": "microbial growth, well diffusion", "system": "ATCC25922", "setting": "100 µg/mL", "quantity": "inhibition zone", "value": "35 mm"}
{"SMILES": "CN(C)CCNC(=O)c1ccc(-c2nc3ccc4[nH]ncc4c3c3c2CC3)cc1", "target or system": "MV4-11", "assay": "cell growth or viability, resazurin", "setting": "72 h", "quantity": "GI50", "value": "1300 nM"}
{"SMILES": "CC1(C)S[C@@H]2[C@H](NC(=O)[C@H](N)c3ccccc3)C(=O)N2[C@H]1C(=O)O", "target or system": "Micrococcus luteus", "assay": "microbial growth, broth dilution", "system": "ATCC4698", "quantity": "MIC", "value": "1.35 µM"}
{"SMILES": "N[C@@H](CO)C(=O)Nc1ccccc1/N=c1\\cc(-c2ccc3c(c2)OCO3)oc2ccccc12", "target or system": "MDA-MB-468", "assay": "cell growth or viability, CCK-8", "setting": "1 µM", "quantity": "inhibition", "value": "7.66%"}
{"SMILES": "CN(C)CCNC(=O)c1ccc(-c2nc3ccc4[nH]ncc4c3c3c2CCCCC3)nc1", "target or system": "MV4-11", "assay": "cell growth or viability, resazurin", "setting": "72 h", "quantity": "GI50", "value": "236 nM"}
